Activity calls are given as the source filed them.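 Rule for the calls, unless noted: active = potentiation averaged over duplicate wells exceeding buffer-only control mean by more than 3 SD; inactive = the rest.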
Columns and labels:
[1] = thallium flux activation in parental CHO cells, counter-screen for KCNQ1 potentiator project (AID 493006;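 active = duplicate-averaged activation above buffer control mean plus 5 SD of those controls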); conditions: parental CHO-K1 cells, FluxOR thallium flux, at 10 µM; stronger effect = higher value
Summary of the method: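 Assay system: Untransfected host CHO-K1 cells with FluxOR thallium dye | Probe or stimulus: Potassium/thallium depolarization pulse | Schedule: Overnight 37 °C plating, 90 min RT dye, 20 min compound | Detection: Kinetic thallium-flux fluorescence | Read-out: Max-minus-min fluorescence over baseline, percent of buffer-to-R-L3 span | Benchmarks: Low control buffer, high control R-L3 activator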

[2] = target: Potassium voltage-gated channel subfamily KQT member 1 (Homo sapiens) (UniProt P51787); assay: KCNQ1 potassium channel potentiators, confirmation, FluxOR thallium flux, CHO cells, duplicates (AID 493007); conditions: KCNQ1 cell line, FluxOR thallium flux fluorescence, at 10 µM; stronger effect = higher value, % of reference activator effect, buffer zero;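 for outcome: cells depolarized by a potassium plus thallium sulfate stimulus after compound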
Chain of Potassium voltage-gated channel subfamily KQT member 1 (Homo sapiens) (P51787 whole entry, looked up): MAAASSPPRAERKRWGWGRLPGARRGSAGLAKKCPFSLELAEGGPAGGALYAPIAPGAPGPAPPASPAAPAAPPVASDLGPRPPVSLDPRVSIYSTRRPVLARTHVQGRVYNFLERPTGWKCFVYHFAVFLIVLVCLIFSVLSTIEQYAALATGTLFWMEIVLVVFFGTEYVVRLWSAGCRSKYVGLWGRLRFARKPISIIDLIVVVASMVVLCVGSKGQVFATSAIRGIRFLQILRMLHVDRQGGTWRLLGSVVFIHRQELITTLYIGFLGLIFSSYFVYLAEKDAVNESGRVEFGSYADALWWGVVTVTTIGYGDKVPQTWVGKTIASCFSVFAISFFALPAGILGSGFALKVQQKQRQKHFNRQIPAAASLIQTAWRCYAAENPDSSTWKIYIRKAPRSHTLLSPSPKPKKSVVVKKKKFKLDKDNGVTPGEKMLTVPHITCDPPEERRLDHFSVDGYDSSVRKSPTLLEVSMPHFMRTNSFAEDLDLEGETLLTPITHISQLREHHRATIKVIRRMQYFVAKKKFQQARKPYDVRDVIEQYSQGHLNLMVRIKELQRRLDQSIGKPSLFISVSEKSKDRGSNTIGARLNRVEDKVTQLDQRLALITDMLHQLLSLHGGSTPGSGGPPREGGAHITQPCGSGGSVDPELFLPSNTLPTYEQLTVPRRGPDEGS
Summary of the method: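 Material: KCNQ1-expressing CHO cell line; Incubation: FluxOR dye loading 90 min, compound exposure 20 min, room temperature; Detection: FluxOR Tl+ flux fluorescence, 10 s baseline plus 110 s recording; Read-out: percent activation between buffer and R-L3 responses; Control set: buffer-only wells as 0% and R-L3 activator as 100%; Replication: duplicate wells per compound.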

[3] = target: Potassium voltage-gated channel subfamily KQT member 2 (Rattus norvegicus) (UniProt O88943); assay: rat KCNQ2 channel potentiation, selectivity assay for KCNQ1 potentiator project, KCNQ2-CHO-K1 cells (AID 493009;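 active = mean duplicate potentiation above the buffer control mean plus 5 SD of buffer wells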;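 note: assay conditions were tuned for KCNQ1 rather than KCNQ2 modulators; signal is max minus min fluorescence divided by baseline after thallium stimulus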); conditions: FluxOR thallium flux fluorescence, at 10 µM; stronger effect = higher value, scaled: buffer 0, activator control 100
Chain of Potassium voltage-gated channel subfamily KQT member 2 (Rattus norvegicus) (O88943 whole entry, looked up): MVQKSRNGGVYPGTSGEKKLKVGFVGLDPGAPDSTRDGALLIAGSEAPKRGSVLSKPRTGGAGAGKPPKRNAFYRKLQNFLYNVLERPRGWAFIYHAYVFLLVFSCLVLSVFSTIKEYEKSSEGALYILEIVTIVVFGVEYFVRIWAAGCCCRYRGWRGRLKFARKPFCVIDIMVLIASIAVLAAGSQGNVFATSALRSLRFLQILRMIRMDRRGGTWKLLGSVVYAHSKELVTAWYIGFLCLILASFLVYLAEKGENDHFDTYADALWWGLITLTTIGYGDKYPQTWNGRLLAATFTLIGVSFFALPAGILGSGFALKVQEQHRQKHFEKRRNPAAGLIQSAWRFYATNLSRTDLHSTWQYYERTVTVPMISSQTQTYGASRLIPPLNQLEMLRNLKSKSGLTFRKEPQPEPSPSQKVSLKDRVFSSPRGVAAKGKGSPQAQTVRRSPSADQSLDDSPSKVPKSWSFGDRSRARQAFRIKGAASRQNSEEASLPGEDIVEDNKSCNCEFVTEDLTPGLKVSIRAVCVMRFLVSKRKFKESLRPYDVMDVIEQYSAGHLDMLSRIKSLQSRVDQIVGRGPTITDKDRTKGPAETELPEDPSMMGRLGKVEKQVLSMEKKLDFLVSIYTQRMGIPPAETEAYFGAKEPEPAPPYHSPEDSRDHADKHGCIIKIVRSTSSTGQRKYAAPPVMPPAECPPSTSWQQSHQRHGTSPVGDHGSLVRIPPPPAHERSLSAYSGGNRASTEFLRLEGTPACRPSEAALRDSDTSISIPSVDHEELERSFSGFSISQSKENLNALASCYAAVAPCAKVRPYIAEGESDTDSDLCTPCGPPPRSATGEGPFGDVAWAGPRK

[4] = target: Potassium voltage-gated channel subfamily KQT member 1 (Homo sapiens) (UniProt P51787); assay: KCNQ1 channel current potentiators, confirmation, orthogonal assay for KCNQ1 potentiator project, IonWorks patch clamp, KCNQ1-CHO cells (AID 493184;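 active = current rise at least 3 SD above the untreated control mean in each of two repeat wells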;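 for current potentiation: percent change of the same well's current before compound addition so 0% = no change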); conditions: automated patch clamp current, at 10 µM; stronger effect = higher value
Summary of the method: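 assay system = KCNQ1-expressing CHO cells | medium = external bath solution at pH 7.4 | probe or stimulus = 2,000 ms depolarization, -90 to +40 mV | compound dosing = 10 µM final, single point | measured by = automated voltage clamp, amphotericin B perforated patch | measure = percent current increase versus pre-compound level | replication = duplicates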

[5] = target: Potassium voltage-gated channel subfamily E member 1 (Homo sapiens) + Potassium voltage-gated channel subfamily KQT member 1 (Homo sapiens) (UniProt P15382+P51787); assay: KCNQ1/KCNE1 complex potentiators, confirmation, selectivity assay for KCNQ1 potentiator project, thallium flux, CHO-K1 KCNQ1/E1 cells (AID 493186;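 active = mean duplicate activation above the buffer control mean plus 5 SD of those controls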); conditions: FluxOR thallium flux, at 10 µM; stronger effect = higher value
Chain of Potassium voltage-gated channel subfamily E member 1 (Homo sapiens) + Potassium voltage-gated channel subfamily KQT member 1 (Homo sapiens) (P51787 whole entry, looked up): as the sequence (P51787 whole entry, looked up) above
Summary of the method: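 Test system – CHO-K1 cells with KCNQ1/E1 · Measured by – FluxOR Tl+ flux fluorescence, kinetic read · Controls – buffer low control, R-L3 high control · Times – dye 90 min, compound 20 min, room temperature · Replication – duplicate wells per compound · Doses – one test concentration · Evaluation – fluorescence rise relative to baseline, as percent of R-L3 response above buffer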

SMILES	outcome [1]	outcome [2]	outcome [3]	outcome [4]	outcome [5]	current potentiation [4]	potentiation [2]	potentiation [3]
COC(=O)c1sccc1NS(=O)(=O)c1ccc(F)cc1F	inactive	inactive	inactive	inactive	inactive	–	–	–
Cc1cc(/C=N/n2cnnc2)c(C)n1-c1cc(Cl)ccc1Cl	inactive	inactive	inactive	–	inactive	18.5% (active)	–	–
O=C(O)c1ccc2c(=O)n3cc(C(=O)c4ccccc4O)cc(Cl)c3nc2c1	inactive	inactive	inactive	inactive	inactive	–	–	–
Cc1ccc(CNc2nc3c([nH]2)c(=O)n(C)c(=O)n3C)cc1	inactive	inactive	inactive	inactive	inactive	–	–	–
Cc1cccc(NC(=O)C2CCCN2S(=O)(=O)c2ccc(Cl)cc2)n1 (stereo not given)	inactive	inactive	inactive	inactive	inactive	–	–	–
CC(=O)/C=C/c1ccc2ccccc2n1	inactive	inactive	inactive	inactive	inactive	–	–	–
Cc1cc(C)cc(-n2c(C)cc(/C=C3\C(=N)N4N=C(CC(C)C)SC4=NC3=O)c2C)c1	inactive	–	inactive	inactive	inactive	–	21.5% (active)	–
CCC1(CC)Cc2ccccc2-c2[nH]c(=S)[nH]c(=O)c21	inactive	inactive	inactive	inactive	inactive	–	–	–
N/C(=N\OC(=O)c1cccc2ccccc12)c1ccc(Br)cc1	inactive	inactive	inactive	inactive	inactive	–	–	–
COC(=O)C1=C(C)N(c2ccc(F)c(Cl)c2)C(=O)C1	inactive	inactive	inactive	inactive	inactive	–	–	–
CC(=O)c1cccc(OCc2cc(C(=O)N(C)C(C)c3ccccn3)no2)c1 (stereo not given)	inactive	inactive	inactive	inactive	inactive	–	–	–
O=C(NC(=S)Nc1cccc(Cl)c1N1CCCCC1)c1cccs1	inactive	–	inactive	inactive	inactive	–	54% (active)	–
COc1cc2c(cc1NC(=O)CSc1nnc(COc3ccc(Cl)cc3)n1C)oc1ccccc12	inactive	–	inactive	inactive	inactive	–	49.5% (active)	–
O=C(Nc1nnc(-c2ccco2)o1)c1ccc(Cl)cc1	inactive	inactive	–	inactive	inactive	–	–	148% (active)
CCOC(=O)c1cc2c(C)n(-c3ccc(C)cc3)c(C)c2ccc1=O	inactive	–	inactive	inactive	inactive	–	19.5% (active)	–
CCN(CC)S(=O)(=O)c1cccc(C(=O)N/N=C/c2cccc(O)c2O)c1	inactive	inactive	inactive	inactive	inactive	–	–	–
CN(C)CCNc1nc2sc3c(c2c(=O)n1CCc1ccccc1)CCCCC3	inactive	–	inactive	inactive	inactive	–	19% (active)	–
O=C(NC(=S)NCCc1ccccc1)c1ccco1	inactive	inactive	inactive	inactive	inactive	–	–	–
Cc1onc(-c2ccccc2)c1C(=O)NC(=S)Nc1sc2c(c1C#N)CCCC2	inactive	–	inactive	inactive	inactive	–	31.5% (active)	–
O=C(NCCCN1CCCC1)c1ccc2c(c1)N(Cc1ccccc1)CCS2	inactive	inactive	inactive	inactive	inactive	–	–	–

SMILES	outcome [1]	outcome [2]	outcome [3]	outcome [4]	outcome [5]	current potentiation [4]	potentiation [2]	potentiation [3]
COc1ccc(-c2csc(NC(=S)NC(=O)c3cccs3)n2)cc1Br	inactive	inactive	inactive	inactive	inactive	–	–	–
CC1CCCCC1NC(=S)NC(=O)c1sc2ccccc2c1Cl (stereo not given)	inactive	–	inactive	inactive	inactive	–	54% (active)	–
CCC(C)NC(=O)Cn1c(-c2ccccc2)cc(C(C)=O)c1C (stereo not given)	inactive	–	inactive	inactive	inactive	–	22% (active)	–
CC1(C)CC(Nc2ccc(Nc3ccccc3)cc2)CC(C)(C)N1	inactive	–	inactive	inactive	inactive	–	23.5% (active)	–
O=C(NC1CCCC1)C(=O)N(Cc1cccnc1)C(C(=O)NC1CCCC1)c1ccco1 (stereo not given)	inactive	–	inactive	inactive	inactive	–	35% (active)	–
CCc1ccc2oc(C(=O)NC3CCS(=O)(=O)C3)cc(=O)c2c1 (stereo not given)	inactive	inactive	inactive	inactive	inactive	–	–	–
O=C(CSc1nnc(-c2ccccn2)n1-c1ccc(Cl)cc1)Nc1ccc2c(c1)OCO2	inactive	inactive	inactive	inactive	inactive	–	–	–
Cc1ccccc1CS(=O)(=O)c1nnc([C@H](Cc2ccccc2)NC(=O)OC(C)(C)C)o1	inactive	–	inactive	inactive	inactive	–	22.5% (active)	–
COC(=O)c1sc(NC(=S)NC(=O)c2ccccc2)nc1C	inactive	inactive	inactive	inactive	inactive	–	–	–
c1ccc(CNc2nc3ccccc3[nH]2)cc1	inactive	inactive	inactive	inactive	inactive	–	–	–
COC1(c2ccccc2)NC(=S)NN=C1c1ccccc1 (stereo not given)	inactive	inactive	inactive	inactive	inactive	–	–	–
Cc1cc(C)nc(N/N=C/c2cccc3ccccc23)n1	inactive	inactive	inactive	inactive	inactive	–	–	–
Cc1c(C(=O)Nc2ccc(F)cc2)oc2ccc(S(=O)(=O)N3CC(C)CC(C)C3)cc12 (stereo not given)	inactive	inactive	inactive	inactive	inactive	–	–	–
O=C(N/N=C/c1ccc([N+](=O)[O-])o1)c1sc2ccccc2c1Cl	inactive	inactive	inactive	inactive	inactive	–	–	–
O=C(O)CCCN1C(=O)/C(=C/c2ccc(-c3nc4ccccc4s3)o2)SC1=S	inactive	–	–	inactive	inactive	–	21.5% (active)	143% (active)
COC(=O)[C@H](C)NC(=O)Nc1cc(Cl)ccc1C	inactive	inactive	inactive	inactive	inactive	–	–	–
CC(=O)/C(=N/Nc1ccc([N+](=O)[O-])cc1)N1CCCc2ccccc21	inactive	inactive	inactive	inactive	inactive	–	–	–
C=CCn1c(=S)[nH]c2cc(-c3ccccc3)sc2c1=O	inactive	inactive	inactive	inactive	inactive	–	–	–
Cc1cc(NC(=O)CSCC(=O)OC(C)C(=O)N(C)Cc2ccccc2)no1 (stereo not given)	inactive	–	inactive	inactive	inactive	–	28% (active)	–
COC(=O)N/N=C/c1cc(C)n(-c2ccc(F)cc2)c1C	inactive	inactive	inactive	inactive	inactive	–	–	–

SMILES	outcome [1]	outcome [2]	outcome [3]	outcome [4]	outcome [5]	current potentiation [4]	potentiation [2]	potentiation [3]
Cc1ccsc1/C=N\NC(=O)c1n[nH]c2c1CCC2	inactive	inactive	inactive	inactive	inactive	–	–	–
O=C(NC(=S)Nc1ccc(CN2CCOCC2)cc1)c1ccc(-c2cccc(Cl)c2)o1	inactive	–	–	inactive	inactive	–	64% (active)	144% (active)
CN1CCN(C(c2ccc(Cl)cc2)c2cc(Cl)c3cccnc3c2O)CC1 (stereo not given)	inactive	inactive	inactive	inactive	inactive	–	–	–
Cc1ccc2cc(/C=N/NC(=O)CN3CCCCC3)c(Cl)nc2c1	inactive	inactive	inactive	inactive	inactive	–	–	–
CCOC(=O)C(C(=O)OCC)C(C(=O)OCC)N1CCOCC1 (stereo not given)	inactive	inactive	–	inactive	inactive	–	–	171% (active)
O=C(c1ccc(-c2ccccc2)cc1)C1CCCN(C(=O)Cn2cncn2)C1 (stereo not given)	inactive	inactive	inactive	inactive	inactive	–	–	–
O=C(NNC(=S)NC(=O)c1ccc(Br)cc1)c1cccc([N+](=O)[O-])c1	inactive	inactive	inactive	inactive	inactive	–	–	–
CCSc1nnc(-c2ccncc2)n1Cc1ccccc1	inactive	inactive	inactive	inactive	inactive	–	–	–
CN(C)c1ccnc(N(Cc2ccccc2)Cc2ccccc2)c1C#N	inactive	inactive	inactive	inactive	inactive	–	–	–
Cn1nnc(NC(=O)C(c2ccccc2)c2ccccc2)n1	inactive	inactive	inactive	inactive	inactive	–	–	–
Cc1ccc2nc(C3CCN(S(=O)(=O)c4ccc5ccccc5c4)CC3)[nH]c2c1	inactive	inactive	inactive	inactive	inactive	–	–	–
CCOC(=O)C1CCCN(C(=O)Cn2sc3nc(C)cc(C)c3c2=O)C1 (stereo not given)	inactive	inactive	inactive	inactive	inactive	–	–	–
Cc1cc(-c2cccnc2)c(C#N)c(SCC#N)n1	inactive	inactive	inactive	inactive	inactive	–	–	–
O=c1oc2ccccc2c(Cl)c1CN1CCCCC1	inactive	inactive	inactive	inactive	inactive	–	–	–
CCOC(=O)N1CCC(N2C(=O)c3ccc(C(=O)NCCC(C)C)cc3C2=O)CC1	inactive	–	–	inactive	inactive	–	69% (active)	150% (active)
O=C(CNC(=S)NC(=O)c1ccc(Br)o1)c1ccccc1	inactive	inactive	inactive	inactive	inactive	–	–	–
NC(=O)CN1C(=O)NC2(CCOc3ccccc32)C1=O (stereo not given)	inactive	inactive	inactive	inactive	inactive	–	–	–
CN1CCN(c2ccc(S(=O)(=O)N3CCCCC3)cc2NC(=O)COc2cccc(Cl)c2)CC1	inactive	inactive	inactive	inactive	inactive	–	–	–
COc1cccc(NC(=S)N/N=C2/CCCCc3ccccc32)c1	inactive	–	inactive	inactive	inactive	–	26% (active)	–
CN(C1CCCCC1)S(=O)(=O)c1ccc(NC(=S)NC(=O)c2cccs2)cc1	inactive	–	–	inactive	inactive	–	30% (active)	155% (active)
